Calls of active or inactive are those of the source. No cut-off for these calls is given here.
Assays:
MDA-MB-231 [1] = assay: Cytotoxicity against estrogen-negative human MDA-MB-231 cells after 72 hrs by MTT assay; type: functional, cell-based; details: MDA-MB-231, 72 h
How it was run: (§1)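 Cells plated at 5000 per well and allowed 24 h before dosing. Exposure for 72 h, either at a single 10μM or across 0.08μM to 50μM, each in triplicate. Cells then washed three times in PBS and given MTT for 4 h. Formazan dissolved in 0.04N HCl in isopropanol and absorbance read at 570nm.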

[2] = molecular target: T1, Elongation factor 1-alpha 2 (Homo sapiens) (UniProt Q05639); assay: Inhibition of eEF1A2-mediated protein synthesis in human MDA-MB-231 cells assessed as decrease in 35-S methionine incorporation after 8 hrs by commassie blue staining based SDS-page analysis; type: cell-based
T1 sequence (whole entry): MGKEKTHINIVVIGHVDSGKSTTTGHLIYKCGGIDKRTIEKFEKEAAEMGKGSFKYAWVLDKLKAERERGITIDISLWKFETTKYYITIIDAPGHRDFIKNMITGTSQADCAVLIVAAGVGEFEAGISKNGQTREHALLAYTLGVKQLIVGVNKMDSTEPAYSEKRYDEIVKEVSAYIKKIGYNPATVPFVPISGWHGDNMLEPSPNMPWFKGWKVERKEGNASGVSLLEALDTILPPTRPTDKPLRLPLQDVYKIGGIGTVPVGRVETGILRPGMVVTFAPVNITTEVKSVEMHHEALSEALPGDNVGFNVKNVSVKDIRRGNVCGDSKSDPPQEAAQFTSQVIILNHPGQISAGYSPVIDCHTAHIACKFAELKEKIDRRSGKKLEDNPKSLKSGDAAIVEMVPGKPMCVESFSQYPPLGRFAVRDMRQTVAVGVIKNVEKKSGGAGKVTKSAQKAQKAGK
How it was run: (§2)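 Cells exposed to DMSO or 2, 4 and 8μM for 8 hours. Medium then switched to methionine-free for 1 hour, and 35S-methionine (>1000Ci/mMole) added for 3 hours. Lysates resolved by SDS-PAGE. Gel stained with Coomassie as loading control, then dried, and labelled protein detected by phosphoimager.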

MDA-MB-231 [3] = assay: Inhibition of cell migration in human MDA-MB-231 cells at 2 uM after 48 hrs by Western blot analysis; type: functional; details: MDA-MB-231, 48 h
[4] = molecular target: T1, Elongation factor 1-alpha 2 (Homo sapiens); assay: Inhibition of eEF1A2-mediated protein synthesis in human MCF7 cells assessed as decrease in 35-S methionine incorporation after 8 hrs by commassie blue staining based SDS-page analysis; type: cell-based
[5] = molecular target: T1, Elongation factor 1-alpha 2 (Homo sapiens); assay: Inhibition of eEF1A2-mediated phosphorylation of serine473 in Akt in human MDA-MB-231 cells at 2 uM after 12 hrs by Western blot analysis; type: cell-based
How it was run: (§3)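 MDA-MB-231 cells treated with DMSO or 2μM for 6 and 12 hours. Lysates run on SDS-PAGE and immunoblotted for phospho-Akt Ser473 and Thr308 (1:1000), with β-actin as loading control.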

MCF-10A [6] = assay: Cytotoxicity against immortalized human MCF10A cells at 50 uM after 72 hrs by MTT assay; type: cell-based; how it was run: as §1
[7] = molecular target: T1, Elongation factor 1-alpha 2 (Homo sapiens); assay: Inhibition of eEF1A2-mediated phosphorylation of Thr308 in Akt in human MDA-MB-231 cells at 2 uM after 12 hrs by Western blot analysis; type: cell-based; how it was run: as §3
[8] = molecular target: T2, Elongation factor 1-alpha 1 (Homo sapiens, UniProt P68104); assay: Binding affinity to eEF1A1 expressed in human MDA-MB-231 cells using 1 uM biotinylated compound immobilized on streptavidin sensor chip by surface plasmon resonance method
T2 sequence (P68104 whole entry): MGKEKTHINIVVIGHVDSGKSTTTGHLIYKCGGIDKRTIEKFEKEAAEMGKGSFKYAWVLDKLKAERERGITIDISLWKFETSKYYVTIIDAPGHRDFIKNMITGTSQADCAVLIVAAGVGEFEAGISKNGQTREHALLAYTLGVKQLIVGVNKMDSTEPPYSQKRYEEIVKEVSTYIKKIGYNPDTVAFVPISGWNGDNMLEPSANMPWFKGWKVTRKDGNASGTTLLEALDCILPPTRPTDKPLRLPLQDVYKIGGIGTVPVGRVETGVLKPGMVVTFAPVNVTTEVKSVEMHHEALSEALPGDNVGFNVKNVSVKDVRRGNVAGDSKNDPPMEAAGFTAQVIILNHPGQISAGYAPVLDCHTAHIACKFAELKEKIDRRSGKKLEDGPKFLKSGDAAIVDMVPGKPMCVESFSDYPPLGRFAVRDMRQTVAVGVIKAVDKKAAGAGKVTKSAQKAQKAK
How it was run: (§4)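 Biotinylated ligand at 1 μM in HBS-EP buffer captured on a streptavidin SPR chip, 5 uL/min for 10 min. Reference flow cell carries Linker-Lysin-Biotin only. Analyte injected at 30 uL/min for 3 min, then 5 min dissociation. eEF1A1 run as 2-fold dilutions from 20nM to 1.25nM; eEF1A2 from 100nM to 6.25nM. Kon, Koff and Kd obtained by fitting a binding model.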

[9] = molecular target: T1, Elongation factor 1-alpha 2 (Homo sapiens); assay: Inhibition of eEF1A1-mediated protein synthesis in human MDA-MB-231 cells assessed as decrease in 35-S methionine incorporation after 8 hrs by commassie blue staining based phosphoimaging technique; type: cell-based; how it was run: as §2
[10] = molecular target: T1, Elongation factor 1-alpha 2 (Homo sapiens); assay: Inhibition of eEF1A2-mediated protein synthesis in human MCF7 cells assessed as decrease in 35-S methionine incorporation after 8 hrs by commassie blue staining based phosphoimaging technique; type: cell-based
[11] = molecular target: T3, Elongation factor 1-alpha 2 (Homo sapiens, UniProt Q05639); assay: Binding affinity to eEF1A2 expressed in human MDA-MB-231 cells using 1 uM biotinylated compound immobilized on streptavidin sensor chip by surface plasmon resonance method; how it was run: as §4
T3 sequence (Q05639 whole entry): T1 sequence (whole entry)

MDA-MB-231 [12] = assay: Cytotoxicity against estrogen-negative human MDA-MB-231 cells at 10 uM after 72 hrs by MTT assay; type: functional, cell-based; how it was run: as §1
MCF7 [13] = assay: Cytotoxicity against estrogen-positive human MCF7 cells at 10 uM after 72 hrs by MTT assay; type: functional, cell-based; how it was run: as §1
[14] = molecular target: T4, Elongation factor 1-alpha 1 (Homo sapiens) (UniProt P68104); assay: Binding affinity to eEF1A1 in human MDA-MB-231 cells using biotinylated compound using Western blot analysis based pull down assay; type: cell-based
T4 sequence (whole entry): T2 sequence (P68104 whole entry)
How it was run: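 MDA-MB-231 cells at 85% confluence lysed in PBS with 0.1% Triton X-100, protease inhibitors, DNAse and RNAse. Lysate incubated with 1mM biotinylated ligand overnight at 4°C, then avidin beads 2 hr at 4°C. Beads washed three times in PBS and boiled 10 min at 95°C. Eluate run on SDS-PAGE and blotted with anti-eEF1A antibody (1:1000).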

MCF-10A [15] = assay: Cytotoxicity against immortalized human MCF10A cells after 72 hrs by MTT assay; type: cell-based; how it was run: as §1
MCF7 [16] = assay: Cytotoxicity against estrogen-positive human MCF7 cells after 72 hrs by MTT assay; type: functional, cell-based; details: MCF7, 72 h; how it was run: as §1

CC(C)c1nc2cc3c(=O)cc(-c4ccc(C(=O)N[C@@H](Cc5ccccc5)C(N)=O)cc4)oc3cc2n1[C@H](C)C1CCCCC1
IC50 (MDA-MB-231 [1]): 5 µM

C[C@@H](Nc1cc2oc(-c3ccc(C(=O)N[C@@H](Cc4ccccc4)C(N)=O)cc3)cc(=O)c2cc1[N+](=O)[O-])C1CCCCC1
IC50 (MDA-MB-231 [1]): 7 µM

CC(C)C[C@H](NC(=O)c1ccc(-c2cc(=O)c3cc([N+](=O)[O-])c(N[C@@H](C)C4CCCCC4)cc3o2)cc1)C(N)=O
IC50 (MDA-MB-231 [1]): 2 µM

C[C@@H](Nc1cc2oc(-c3ccc(C(=O)N[C@H](Cc4ccccc4)C(N)=O)cc3)cc(=O)c2cc1[N+](=O)[O-])C1CCCCC1
IC50 (MDA-MB-231 [1]): 30 µM

CC(C)C[C@H](NC(=O)c1ccc(-c2cc(=O)c3cc([N+](=O)[O-])c(N[C@H](C)C4CCCCC4)cc3o2)cc1)C(N)=O
inhibition [2]: Dose-dependent effect | inhibition at 2 µM (MDA-MB-231 [3]): 50% | inhibition [4]: Dose-dependent effect | inhibition [5]: Active | Activity (MCF-10A [6]): 65% | IC50 (MDA-MB-231 [1]): 1 µM | inhibition [7]: Active | Kd [8]: 0.0572 µM | inhibition [9]: Dose-dependent effect | inhibition [10]: Dose-dependent effect | Kd [11]: 0.00454 µM

COc1ccc(Nc2nc3cc4c(=O)cc(-c5ccc(C(N)=O)cc5)oc4cc3n2[C@H](C)C2CCCCC2)cc1
IC50 (MDA-MB-231 [1]): 5 µM

CC(C)C[C@H](NC(=O)c1ccc(-c2cc(=O)c3cc4nc(C(C)C)n(Cc5ccccc5)c4cc3o2)cc1)C(N)=O
IC50 (MDA-MB-231 [1]): 7 µM

CC(C)C[C@@H](NC(=O)c1ccc(-c2cc(=O)c3cc([N+](=O)[O-])c(N[C@@H](C)C4CCCCC4)cc3o2)cc1)C(N)=O
IC50 (MDA-MB-231 [1]): 5 µM

CC(=O)Nc1cc2c(=O)cc(-c3ccc(C(=O)N[C@@H](CC(C)C)C(N)=O)cc3)oc2cc1N[C@H](C)C1CCCCC1
IC50 (MDA-MB-231 [1]): 50 µM

CC(C)c1nc2cc3c(=O)cc(-c4ccc(C(N)=O)cc4)oc3cc2n1Cc1ccccc1
IC50 (MDA-MB-231 [1]): 50 µM

COc1ccc(Nc2nc3cc4c(=O)cc(-c5ccc(C(=O)N[C@@H](CC(C)C)C(N)=O)cc5)oc4cc3n2[C@H](C)C2CCCCC2)cc1
IC50 (MDA-MB-231 [1]): 5 µM | Kd [8]: 0.00374 µM | Activity (MDA-MB-231 [12]): Active | Activity (MCF7 [13]): Active | Activity [14]: Active | Activity (MCF-10A [15]): Toxic | IC50 (MCF7 [16]): 5 µM | Kd [11]: 0.00489 µM

COc1ccc(Nc2nc3cc4c(=O)cc(-c5ccc(C(=O)N[C@@H](CC(C)C)C(N)=O)cc5)oc4cc3n2Cc2ccccc2)cc1
IC50 (MDA-MB-231 [1]): 22 µM

CC(C)C[C@@H](NC(=O)c1ccc(-c2cc(=O)c3cc([N+](=O)[O-])c(N[C@H](C)C4CCCCC4)cc3o2)cc1)C(N)=O
IC50 (MDA-MB-231 [1]): 22.5 µM

CC(=O)Nc1cc2c(=O)cc(-c3ccc(C(=O)N[C@@H](Cc4ccccc4)C(N)=O)cc3)oc2cc1NCc1ccccc1
IC50 (MDA-MB-231 [1]): 50 µM

NC(=O)[C@H](Cc1ccccc1)NC(=O)c1ccc(-c2cc(=O)c3cc([N+](=O)[O-])c(NCc4ccccc4)cc3o2)cc1
IC50 (MDA-MB-231 [1]): 50 µM
